Test results taken from ChEMBL document CHEMBL4689842, “EUbOPEN Chemogenomics Library wave 1” (2021).

System: Fibroblast
Assay: Multiplex assay against human fibroblast
Format: toxicity, cell-based
Outline: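 Four dyes were applied at seeding to live cells: Hoechst33342, BioTracker Green Microtubule Cytoskeleton Dye, MitoTracker Red and Annexin V Alexa Fluor 680. Imaging after compound addition used a CQ1 microscope at 37°C and 5% CO2. CellPathfinder machine-learning gating then sorted cells into Hoechst high-intensity objects or normal cells, normal cells into healthy, pyknosed or fragmented nuclei, and pyknosed cells into mitotic or apoptotic, with tubulin, mitochondrial-mass and membrane-permeability phenotypes given as per cents of healthy-nucleus cells.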

[1] = 12 h, 1 µM, compound concentration 1 uM, replicate 1
[2] = 12 h, 1 µM, compound concentration 1 uM, replicate 2
[3] = 12 h, 10 µM, compound concentration 10 uM, replicate 1
[4] = 12 h, 10 µM, compound concentration 10 uM, replicate 2
[5] = 24 h, 1 µM, compound concentration 1 uM, replicate 1
[6] = 24 h, 1 µM, compound concentration 1 uM, replicate 2
[7] = 24 h, 10 µM, compound concentration 10 uM, replicate 1
[8] = 24 h, 10 µM, compound concentration 10 uM, replicate 2
[9] = 48 h, 1 µM, compound concentration 1 uM, replicate 1
[10] = 48 h, 1 µM, compound concentration 1 uM, replicate 2
[11] = 48 h, 10 µM, compound concentration 10 uM, replicate 1
[12] = 48 h, 10 µM, compound concentration 10 uM, replicate 2

Compound: CCOc1cc2ncc(C#N)c(Nc3ccc(OCc4ccccn4)c(Cl)c3)c2cc1NC(=O)/C=C/CN(C)C [NERATINIB]
- Population Apoptotic (%) [1]: 55%
- Population Fragmented Nuclei (%) [1]: 21%
- Population Healthy Nuclei (%) [1]: 37%
- Population Hoechst High Intensity Objects (%) [1]: 14%
- Population Membrane Permeable-Phenotype (%) [1]: 25%
- Population Mitochondria Different-Phenotype (%) [1]: 13%
- Population Mitotic Cells (%) [1]: 44%
- Population Normal (%) [1]: 85%
- Population Pyknosed Nuclei (%) [1]: 41%
- Population Tubulin-Different-Phenotype (%) [1]: 58%
- Total Cell Count [1]: 134
- Population Apoptotic (%) [2]: 11%
- Population Fragmented Nuclei (%) [2]: 9%
- Population Healthy Nuclei (%) [2]: 82%
- Population Hoechst High Intensity Objects (%) [2]: 8%
- Population Membrane Permeable-Phenotype (%) [2]: 4%
- Population Mitochondria Different-Phenotype (%) [2]: 18%
- Population Mitotic Cells (%) [2]: 88%
- Population Normal (%) [2]: 91%
- Population Pyknosed Nuclei (%) [2]: 9%
- Population Tubulin-Different-Phenotype (%) [2]: 15%
- Total Cell Count [2]: 64
- Population Apoptotic (%) [3]: 45%
- Population Fragmented Nuclei (%) [3]: 25%
- Population Healthy Nuclei (%) [3]: 44%
- Population Hoechst High Intensity Objects (%) [3]: 34%
- Population Membrane Permeable-Phenotype (%) [3]: 7%
- Population Mitochondria Different-Phenotype (%) [3]: 1%
- Population Mitotic Cells (%) [3]: 54%
- Population Normal (%) [3]: 65%
- Population Pyknosed Nuclei (%) [3]: 30%
- Population Tubulin-Different-Phenotype (%) [3]: 13%
- Total Cell Count [3]: 621
- Population Apoptotic (%) [4]: 12%
- Population Fragmented Nuclei (%) [4]: 35%
- Population Healthy Nuclei (%) [4]: 50%
- Population Hoechst High Intensity Objects (%) [4]: 27%
- Population Mitochondria Different-Phenotype (%) [4]: 16%
- Population Mitotic Cells (%) [4]: 87%
- Population Normal (%) [4]: 72%
- Population Pyknosed Nuclei (%) [4]: 13%
- Population Tubulin-Different-Phenotype (%) [4]: 42%
- Total Cell Count [4]: 109
- Population Apoptotic (%) [5]: 64%
- Population Fragmented Nuclei (%) [5]: 21%
- Population Healthy Nuclei (%) [5]: 40%
- Population Hoechst High Intensity Objects (%) [5]: 18%
- Population Membrane Permeable-Phenotype (%) [5]: 32%
- Population Mitochondria Different-Phenotype (%) [5]: 11%
- Population Mitotic Cells (%) [5]: 35%
- Population Normal (%) [5]: 81%
- Population Pyknosed Nuclei (%) [5]: 37%
- Population Tubulin-Different-Phenotype (%) [5]: 53%
- Total Cell Count [5]: 129
- Population Apoptotic (%) [6]: 23%
- Population Fragmented Nuclei (%) [6]: 9%
- Population Healthy Nuclei (%) [6]: 76%
- Population Hoechst High Intensity Objects (%) [6]: 5%
- Population Membrane Permeable-Phenotype (%) [6]: 5%
- Population Mitochondria Different-Phenotype (%) [6]: 6%
- Population Mitotic Cells (%) [6]: 76%
- Population Normal (%) [6]: 94%
- Population Pyknosed Nuclei (%) [6]: 14%
- Population Tubulin-Different-Phenotype (%) [6]: 11%
- Total Cell Count [6]: 73
- Population Apoptotic (%) [7]: 52%
- Population Fragmented Nuclei (%) [7]: 25%
- Population Healthy Nuclei (%) [7]: 48%
- Population Hoechst High Intensity Objects (%) [7]: 39%
- Population Membrane Permeable-Phenotype (%) [7]: 3%
- Population Mitochondria Different-Phenotype (%) [7]: 3%
- Population Mitotic Cells (%) [7]: 47%
- Population Normal (%) [7]: 60%
- Population Pyknosed Nuclei (%) [7]: 26%
- Population Tubulin-Different-Phenotype (%) [7]: 15%
- Total Cell Count [7]: 651
- Population Apoptotic (%) [8]: 12%
- Population Fragmented Nuclei (%) [8]: 36%
- Population Healthy Nuclei (%) [8]: 49%
- Population Hoechst High Intensity Objects (%) [8]: 26%
- Population Membrane Permeable-Phenotype (%) [8]: 10%
- Population Mitochondria Different-Phenotype (%) [8]: 14%
- Population Mitotic Cells (%) [8]: 87%
- Population Normal (%) [8]: 73%
- Population Pyknosed Nuclei (%) [8]: 14%
- Population Tubulin-Different-Phenotype (%) [8]: 34%
- Total Cell Count [8]: 124
- Population Apoptotic (%) [9]: 61%
- Population Fragmented Nuclei (%) [9]: 36%
- Population Healthy Nuclei (%) [9]: 45%
- Population Hoechst High Intensity Objects (%) [9]: 18%
- Population Membrane Permeable-Phenotype (%) [9]: 26%
- Population Mitochondria Different-Phenotype (%) [9]: 6%
- Population Mitotic Cells (%) [9]: 38%
- Population Normal (%) [9]: 81%
- Population Pyknosed Nuclei (%) [9]: 18%
- Population Tubulin-Different-Phenotype (%) [9]: 51%
- Total Cell Count [9]: 122
- Population Apoptotic (%) [10]: 33%
- Population Fragmented Nuclei (%) [10]: 20%
- Population Healthy Nuclei (%) [10]: 76%
- Population Hoechst High Intensity Objects (%) [10]: 12%
- Population Membrane Permeable-Phenotype (%) [10]: 9%
- Population Mitochondria Different-Phenotype (%) [10]: 4%
- Population Mitotic Cells (%) [10]: 66%
- Population Normal (%) [10]: 87%
- Population Pyknosed Nuclei (%) [10]: 2%
- Population Tubulin-Different-Phenotype (%) [10]: 14%
- Total Cell Count [10]: 123
- Population Apoptotic (%) [11]: 55%
- Population Fragmented Nuclei (%) [11]: 28%
- Population Healthy Nuclei (%) [11]: 42%
- Population Hoechst High Intensity Objects (%) [11]: 42%
- Population Membrane Permeable-Phenotype (%) [11]: 5%
- Population Mitochondria Different-Phenotype (%) [11]: 4%
- Population Mitotic Cells (%) [11]: 44%
- Population Normal (%) [11]: 57%
- Population Pyknosed Nuclei (%) [11]: 28%
- Population Tubulin-Different-Phenotype (%) [11]: 11%
- Total Cell Count [11]: 626
- Population Apoptotic (%) [12]: 62%
- Population Fragmented Nuclei (%) [12]: 24%
- Population Healthy Nuclei (%) [12]: 56%
- Population Hoechst High Intensity Objects (%) [12]: 48%
- Population Membrane Permeable-Phenotype (%) [12]: 2%
- Population Mitochondria Different-Phenotype (%) [12]: 1%
- Population Mitotic Cells (%) [12]: 37%
- Population Normal (%) [12]: 51%
- Population Pyknosed Nuclei (%) [12]: 19%
- Population Tubulin-Different-Phenotype (%) [12]: 18%
- Total Cell Count [12]: 814
